Activity calls are given as the source filed them. The rule behind the calls is not given here.
What was measured:
Hepatitis C virus [1] = experiment: Antiviral activity against Hepatitis C virus genotype 1b infected in human Huh-luc replicon cells after 3 days by luciferase assay; type: functional, organism-based, Hepacivirus hominis; details: subtype 1b, 72 h
[2] = Cytotoxicity against human Hep2 cells assessed as reduction in cell viability after 3 days by CellTiter-Glo assay; type: cell-based; details: HEp-2 cells
Hepatitis C virus [3] = experiment: Antiviral activity against Hepatitis C virus genotype 2a infected in human Huh-luc replicon cells after 3 days by luciferase assay; type: functional, organism-based, Hepacivirus hominis; details: subtype 2a, 72 h
BJ = experiment: Antiproliferative activity against human BJ cells after 3 days by MTS assay; details: 72 h
MRC5 = experiment: Antiproliferative activity against human MRC5 cells after 3 days by MTS assay; details: MRC5, 72 h
A549 = experiment: Antiproliferative activity against human A549 cells after 3 days by MTS assay; type: functional, cell-based; details: A549, 72 h
CCRF-CEM [4] = experiment: Antiproliferative activity against human CCRF-CEM cells after 3 days by MTS assay; type: functional, cell-based; details: 72 h
[5] = Antiproliferative activity against human CEM-DNR-bulk cells after 3 days by MTS assay; details: 72 h
HCT-116 [6] = experiment: Antiproliferative activity against human HCT116 cells after 3 days by MTS assay; type: functional, cell-based; details: HCT-116, 72 h
HCT-116 [7] = experiment: Antiproliferative activity against p53 gene knocked out human HCT116 cells after 3 days by MTS assay; type: functional, cell-based; details: HCT-116, 72 h
K562 = experiment: Antiproliferative activity against human K562 cells after 3 days by MTS assay; type: functional, cell-based; details: K562, 72 h
[8] = Antiproliferative activity against human K562-TAX cells after 3 days by MTS assay; type: functional, cell-based; details: 72 h
U2OS = experiment: Antiproliferative activity against human U2OS cells after 3 days by MTS assay; type: functional, cell-based; details: 72 h
HL-60 = experiment: Antiproliferative activity against human HL60 cells after 72 hrs by XTT assay; type: functional, cell-based; details: HL-60, 72 h
HepG2 = experiment: Antiproliferative activity against human HepG2 cells after 72 hrs by XTT assay; type: functional, cell-based; details: HepG2, 72 h
HeLa S3 = experiment: Antiproliferative activity against human HeLaS3 cells after 72 hrs by XTT assay; type: functional, cell-based; details: HeLa S3, 72 h
CCRF-CEM [9] = experiment: Induction of cell cycle arrest in human CCRF-CEM cells assessed as accumulation at subG1 phase at IC50 concentration after 24 hrs by propidium iodide-staining based flow cytometry (reference value: 3.45%); type: functional
CCRF-CEM [10] = experiment: Induction of cell cycle arrest in human CCRF-CEM cells assessed as accumulation at subG1 phase at 5 times IC50 concentration after 24 hrs by propidium iodide-staining based flow cytometry (reference value: 3.45%); type: functional
CCRF-CEM [11] = experiment: Induction of cell cycle arrest in human CCRF-CEM cells assessed as accumulation at G0/G1 phase at IC50 concentration after 24 hrs by propidium iodide-staining based flow cytometry (reference value: 39.70%); type: functional
CCRF-CEM [12] = experiment: Induction of cell cycle arrest in human CCRF-CEM cells assessed as accumulation at G0/G1 phase at 5 times IC50 concentration after 24 hrs by propidium iodide-staining based flow cytometry (reference value: 39.70%); type: functional
CCRF-CEM [13] = experiment: Induction of cell cycle arrest in human CCRF-CEM cells assessed as accumulation at S phase at IC50 concentration after 24 hrs by propidium iodide-staining based flow cytometry (reference value: 41.08%); type: functional
CCRF-CEM [14] = experiment: Induction of cell cycle arrest in human CCRF-CEM cells assessed as accumulation at S phase at 5 times IC50 concentration after 24 hrs by propidium iodide-staining based flow cytometry (reference value: 41.08%); type: functional
CCRF-CEM [15] = experiment: Induction of cell cycle arrest in human CCRF-CEM cells assessed as accumulation at G2/M phase at IC50 concentration after 24 hrs by propidium iodide-staining based flow cytometry (reference value: 19.22%); type: functional
CCRF-CEM [16] = experiment: Induction of cell cycle arrest in human CCRF-CEM cells assessed as accumulation at G2/M phase at 5 times IC50 concentration after 24 hrs by propidium iodide-staining based flow cytometry (reference value: 19.22%); type: functional
CCRF-CEM [17] = experiment: Inhibition of mitosis in human CCRF-CEM cells assessed Ser10 H3 phosphorylation positive cells at IC50 concentration after 24 hrs by flow cytometry relative to total cell population (reference value: 1.36%); type: functional; design: scale not given: the % may be the effect or the level left
CCRF-CEM [18] = experiment: Inhibition of mitosis in human CCRF-CEM cells assessed Ser10 H3 phosphorylation positive cells at 5 times IC50 concentration after 24 hrs by flow cytometry relative to total cell population (reference value: 1.36%); type: functional; design: scale not given: the % may be the effect or the level left
CCRF-CEM [19] = experiment: Inhibition of DNA synthesis in human CCRF-CEM cells assessed as DNA synthesis level at IC50 concentration after 24 hrs by BrdU incorporation assay (reference value: 43.39%); type: functional; design: scale not given: the % may be the effect or the level left
CCRF-CEM [20] = experiment: Inhibition of DNA synthesis in human CCRF-CEM cells assessed as DNA synthesis level at 5 times IC50 concentration after 24 hrs by BrdU incorporation assay (reference value: 43.39%); type: functional; design: scale not given: the % may be the effect or the level left
CCRF-CEM [21] = experiment: Inhibition of RNA synthesis in human CCRF-CEM cells assessed as RNA synthesis level at IC50 concentration after 24 hrs by BrU incorporation assay (reference value: 49.89%); type: functional; design: scale not given: the % may be the effect or the level left
CCRF-CEM [22] = experiment: Inhibition of RNA synthesis in human CCRF-CEM cells assessed as RNA synthesis level at 5 times IC50 concentration after 24 hrs by BrU incorporation assay (reference value: 49.89%); type: functional; design: scale not given: the % may be the effect or the level left
Adenosine kinase [23] = target: T1, Adenosine kinase (Homo sapiens, UniProt P55263); experiment: Substrate activity at recombinant human ADK assessed as compound phosphorylation at 50 uM after 20 mins in presence of [3H]-adenosine by UPLC; type: ADME
Adenosine kinase [24] = target: T1, Adenosine kinase; experiment: Inhibition of recombinant human ADK using [3H]-adenosine as substrate after 20 mins by TLC scanner-based analysis relative to control
Method in brief: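 ADK inhibition: 50 μM adenosine substrate with 10 μM test compound and 97 ng enzyme, 20 min at 37 °C.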

Influenza A virus = experiment: Antiviral activity against Influenza A virus (A/Mexico/4108/2009(H1N1)) infected in MDCK cells assessed as inhibited virus-induced cytopathic effect incubated for 2 days by XTT assay; type: functional, organism-based
Human orthopneumovirus = experiment: Antiviral activity against Human respiratory syncytial virus A2 infected in Hep2 cells assessed as reduction in virus-induced cytopathic effect incubated for 4 days by CellTiter-Glo viability reagent based assay; type: functional, organism-based
Coxsackievirus B3 = experiment: Antiviral activity against Human coxsackie B3 Nancy infected in human HeLa cells assessed as inhibited virus-induced cytopathic effect incubated for 2 days by XTT assay; type: functional, organism-based
Human alphaherpesvirus 1 = experiment: Antiviral activity against human herpesvirus 1 HF infected in African green monkey Vero cells assessed as inhibited virus-induced cytopathic effect incubated for 3 days by XTT assay; type: functional, organism-based
dengue virus type 2 = experiment: Antiviral activity against Dengue virus 2 Thailand/16681/84 infected in African green monkey Vero cells assessed as inhibition of virus replication incubated for 3 days by fluorescence microscopy; type: functional, organism-based

T1 sequence (P55263 whole entry): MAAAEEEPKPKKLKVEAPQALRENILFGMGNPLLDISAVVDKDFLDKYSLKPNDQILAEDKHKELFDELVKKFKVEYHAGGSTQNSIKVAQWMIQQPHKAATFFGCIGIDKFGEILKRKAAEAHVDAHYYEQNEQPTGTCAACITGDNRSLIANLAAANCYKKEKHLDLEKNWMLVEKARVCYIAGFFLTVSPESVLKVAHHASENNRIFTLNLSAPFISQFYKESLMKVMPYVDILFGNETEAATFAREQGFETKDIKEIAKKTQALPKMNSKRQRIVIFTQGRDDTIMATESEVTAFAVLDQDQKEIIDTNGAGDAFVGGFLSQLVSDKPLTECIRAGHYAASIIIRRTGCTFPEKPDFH

`COc1ncnc2c1c1occc1n2[C@@H]1O[C@H](CO)[C@@H](O)[C@H]1O` showed an EC50 (Hepatitis C virus [1]) of 380 nM, a CC50 at 72 h [2] greater than 44400 nM and an EC50 (Hepatitis C virus [3]) of 290 nM. For the same compound, the IC50 (BJ) was 1090 nM, the IC50 (MRC5) was 13400 nM and the IC50 (A549) was 1930 nM. For the same compound, the IC50 (CCRF-CEM [4]) was 180 nM, the IC50 [5] was 3120 nM and the IC50 (HCT-116 [6]) was 280 nM. It also gave an IC50 (HCT-116 [7]) of 300 nM, an IC50 (K562) of 320 nM and an IC50 [8] of 300 nM. The IC50 (U2OS) was 430 nM, the IC50 (HL-60) was 700 nM and the IC50 (HepG2) was 2410 nM. For the same compound, the IC50 (HeLa S3) was 2310 nM, the Activity (CCRF-CEM [9]) was 4.23% and the Activity (CCRF-CEM [10]) was 6.82%. The Activity (CCRF-CEM [11]) was 41.52%, the Activity (CCRF-CEM [12]) was 20.54% and the Activity (CCRF-CEM [13]) was 41.82%. It also gave an Activity (CCRF-CEM [14]) of 65.39%, an Activity (CCRF-CEM [15]) of 16.65% and an Activity (CCRF-CEM [16]) of 14.07%. For the same compound, the Activity (CCRF-CEM [17]) was 0.56%, the Activity (CCRF-CEM [18]) was 0.58% and the Activity (CCRF-CEM [19]) was 42.65%. The Activity (CCRF-CEM [20]) was 52.74%, the Activity (CCRF-CEM [21]) was 25.36% and the Activity (CCRF-CEM [22]) was 4.3%. For the same compound, the Activity (Adenosine kinase [23]) was 35%, the IC50 (Adenosine kinase [24]) was greater than 10000 nM and the Activity (Influenza A virus) was “inactive”. For the same compound, the Activity (Human orthopneumovirus) was “inactive”, the Activity (Coxsackievirus B3) was “inactive” and the Activity (Human alphaherpesvirus 1) was “inactive”. The Activity (dengue virus type 2) was “inactive”.
